Source: ChEMBL document CHEMBL1144324, “2,3-Dimethoxy-5-methyl-1,4-benzoquinones and 2-methyl-1,4-naphthoquinones: glycation inhibitors with lipid peroxidation activity” (Bioorg Med Chem Lett, 2005)

Legend:
Assay type in all cases: functional, organism-based; call rule not given here
Rattus norvegicus [1] = organism: Rattus norvegicus; test: Inhibitory concentration against lipid peroxidation in rat
Method in brief: (§1)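 TBARS assay in rat brain homogenate (5 mg protein/mL). Compound was preincubated with homogenate 20 min at 37 °C with shaking, then peroxidation was started with 0.02 mM FeCl2 and 0.25 mM ascorbic acid for 30 min at 37 °C. The reaction was stopped with perchloric acid and centrifuged. Supernatant was reacted with 0.5% TBA at 80 °C for 1 h and A532 read against a 1,1,3,3-tetraethoxypropane standard.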

Bos taurus [2] = organism: Bos taurus; test: Inhibitory concentration against bovine serum albumin glycation was determined
Rattus norvegicus [3] = organism: Rattus norvegicus; test: Inhibitory concentration for lipid peroxidation in rat; method in brief: as §1
Bos taurus [4] = organism: Bos taurus; test: Inhibitory concentration against bovine serum albumin glycation; Not active from 3.80 nM to 1.00 mM

Row | SMILES | IC50 (Rattus norvegicus [1]) [µM] | IC50 (Bos taurus [2]) [µM] | IC50 (Rattus norvegicus [3]) [µM] | IC50 (Bos taurus [4])
1 | COC1=C(OC)C(=O)C(c2ccccc2)=C(C)C1=O | 39.4 | 218 |  | 
2 | Cc1c(C)c2c(c(C)c1O)CC[C@@](C)(CCC[C@H](C)CCC[C@H](C)CCCC(C)C)O2 [ALPHA-TOCOPHEROL] |  |  |  | Not Active
3 | CC1=CC(=O)c2ccccc2C1=O [MENADIONE] | 12.2 |  |  | 

The remaining lines, values ahead:

Row | IC50 (Rattus norvegicus [1]) [µM] | IC50 (Bos taurus [2]) [µM] | IC50 (Rattus norvegicus [3]) [µM] | IC50 (Bos taurus [4]) | SMILES
4 | 1.1 | 144 |  |  | CC1=C(Br)C(=O)c2ccccc2C1=O
5 |  |  | 29.2 |  | COC1=C(OC)C(=O)C(C(=O)NCCc2ccccc2)=C(C)C1=O
6 | 1.41 | 199 |  |  | CC1=C(Cl)C(=O)c2ccccc2C1=O
